ChEMBL document CHEMBL1137737, “Synthesis, antimicrobial and cytotoxic activities of 1,3,4-oxadiazoles, 1,3,4-thiadiazoles and 1,2,4-triazoles” (Eur J Med Chem, 2009)
In brackets after ≈: the same amount, converted by molar mass.

Experiments:
Format in all cases: functional
Proteus vulgaris [1] = test: Antibacterial activity against Proteus vulgaris NCIM 2027 at 200 ug/disk after 24 hrs by agar disc-diffusion method; conditions: NCIM 2027, 24 h, read-out: DIZ
Outline: (§1)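 Sterile 6 mm filter-paper discs are soaked in compound solution in DMSO and placed on nutrient agar plates already inoculated with each organism. Plates are incubated at 37 °C. The diameter of the growth-inhibition zone is read after 24 h for bacteria and after 48 h for fungi.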

Bacillus subtilis [2] = test: Antibacterial activity against Bacillus subtilis NCIM 2063 at 100 ug/disk after 24 hrs by agar disc-diffusion method; conditions: NCIM 2063, 24 h, read-out: DIZ; outline: as §1
Aspergillus niger [3] = test: Antifungal activity against Aspergillus niger NCIM 596 at 200 ug/disk after 48 hrs by agar disc-diffusion method; conditions: NCIM 596, 48 h, read-out: DIZ; outline: as §1
Fusarium solani [4] = test: Antifungal activity against Fusarium solani NCIM 1330 at 100 ug/disk after 48 hrs by agar disc-diffusion method; conditions: NCIM 1330, 48 h, read-out: DIZ; outline: as §1
Curvularia lunata [5] = test: Antifungal activity against Curvularia lunata NCIM 716 at 100 ug/disk after 48 hrs by agar disc-diffusion method; conditions: NCIM 716, 48 h, read-out: DIZ; outline: as §1
Staphylococcus aureus [6] = test: Antibacterial activity against Staphylococcus aureus NCIM 5021 at 100 ug/disk after 24 hrs by agar disc-diffusion method; conditions: NCIM 5021, 24 h, read-out: DIZ; outline: as §1
Fusarium solani [7] = test: Antifungal activity against Fusarium solani NCIM 1330 at 200 ug/disk after 48 hrs by agar disc-diffusion method; conditions: NCIM 1330, 48 h, read-out: DIZ; outline: as §1
Fusarium solani [8] = test: Antifungal activity against Fusarium solani NCIM 1330 after 48 hrs by microdilution susceptibility method; conditions: NCIM 1330, 48 h
Outline: (§2)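 This is a microdilution susceptibility test. Organism suspensions are inoculated into wells holding the dilution series, then incubated at 36 °C for 24 h (bacteria) or 48 h (fungi). MIC is the lowest concentration giving no turbidity, i.e. complete inhibition of visible growth.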

Staphylococcus aureus [9] = test: Antibacterial activity against Staphylococcus aureus NCIM 5021 after 24 hrs by microdilution susceptibility method; conditions: NCIM 5021, 24 h; outline: as §2
Aspergillus niger [10] = test: Antifungal activity against Aspergillus niger NCIM 596 at 100 ug/disk after 48 hrs by agar disc-diffusion method; conditions: NCIM 596, 48 h, read-out: DIZ; outline: as §1
Staphylococcus aureus [11] = test: Antibacterial activity against Staphylococcus aureus NCIM 5021 at 200 ug/disk after 24 hrs by agar disc-diffusion method; conditions: NCIM 5021, 24 h, read-out: DIZ; outline: as §1
Bacillus subtilis [12] = test: Antibacterial activity against Bacillus subtilis NCIM 2063 at 200 ug/disk after 24 hrs by agar disc-diffusion method; conditions: NCIM 2063, 24 h, read-out: DIZ; outline: as §1
Klebsiella pneumoniae [13] = test: Antibacterial activity against Klebsiella pneumoniae NCIM 2957 at 200 ug/disk after 24 hrs by agar disc-diffusion method; conditions: NCIM 2957, 24 h, read-out: DIZ; outline: as §1
Klebsiella pneumoniae [14] = test: Antibacterial activity against Klebsiella pneumoniae NCIM 2957 at 100 ug/disk after 24 hrs by agar disc-diffusion method; conditions: NCIM 2957, 24 h, read-out: DIZ; outline: as §1
Curvularia lunata [15] = test: Antifungal activity against Curvularia lunata NCIM 716 at 200 ug/disk after 48 hrs by agar disc-diffusion method; conditions: NCIM 716, 48 h, read-out: DIZ; outline: as §1
Curvularia lunata [16] = test: Antifungal activity against Curvularia lunata NCIM 716 after 48 hrs by microdilution susceptibility method; conditions: NCIM 716, 48 h; outline: as §2
Proteus vulgaris [17] = test: Antibacterial activity against Proteus vulgaris NCIM 2027 at 100 ug/disk after 24 hrs by agar disc-diffusion method; conditions: NCIM 2027, 24 h, read-out: DIZ; outline: as §1
Bacillus subtilis [18] = test: Antibacterial activity against Bacillus subtilis NCIM 2063 after 24 hrs by microdilution susceptibility method; conditions: NCIM 2063, 24 h; outline: as §2

Structure (SMILES)	zone of inhibition at 200 µg/disc (Proteus vulgaris [1]) [mm]	zone of inhibition at 100 µg/disc (Bacillus subtilis [2]) [mm]	zone of inhibition at 200 µg/disc (Aspergillus niger [3]) [mm]	zone of inhibition at 100 µg/disc (Fusarium solani [4]) [mm]	zone of inhibition at 100 µg/disc (Curvularia lunata [5]) [mm]	zone of inhibition at 100 µg/disc (Staphylococcus aureus [6]) [mm]	zone of inhibition at 200 µg/disc (Fusarium solani [7]) [mm]	MIC (Fusarium solani [8]) [µg/mL]	MIC (Staphylococcus aureus [9]) [µg/mL]	zone of inhibition at 100 µg/disc (Aspergillus niger [10]) [mm]	zone of inhibition at 200 µg/disc (Staphylococcus aureus [11]) [mm]	zone of inhibition at 200 µg/disc (Bacillus subtilis [12]) [mm]	zone of inhibition at 200 µg/disc (Klebsiella pneumoniae [13]) [mm]	zone of inhibition at 100 µg/disc (Klebsiella pneumoniae [14]) [mm]	zone of inhibition at 200 µg/disc (Curvularia lunata [15]) [mm]	MIC (Curvularia lunata [16]) [µg/mL]	zone of inhibition at 100 µg/disc (Proteus vulgaris [17]) [mm]	MIC (Bacillus subtilis [18]) [µg/mL]
O=S(=O)(Cc1ccccc1)Cc1nnc(-c2ccccc2Cl)o1	17	15	21	17	18	17	19	400 (≈ 1150 µM)	400 (≈ 1150 µM)	18	20	18	16	14	23	400 (≈ 1150 µM)	15	
O=S(=O)(Cc1nnc(-c2ccccc2)o1)c1ccccc1	17	11	17	15	15	12	18			14	15	13	18	16	19		14	
O=S(=O)(Cc1nnc(-c2ccccc2Cl)o1)c1ccc(Cl)cc1	19	16	16	16	17	15	19	400 (≈ 1080 µM)	400 (≈ 1080 µM)	15	18	17	17	14	19	400 (≈ 1080 µM)	16	400 (≈ 1080 µM)
O=S(=O)(Cc1nnc(-c2ccccc2)s1)c1ccccc1	20	15	17	18	16	19	22	400 (≈ 1260 µM)	400 (≈ 1260 µM)	15	21	17	18	16	19	400 (≈ 1260 µM)	18	400 (≈ 1260 µM)
Nn1c(CS(=O)(=O)c2ccccc2)nnc1-c1ccccc1	18	14	22	22	20	16	25	400 (≈ 1270 µM)	400 (≈ 1270 µM)	19	18	17	18	15	24	400 (≈ 1270 µM)	16	400 (≈ 1270 µM)
O=S(=O)(Cc1ccccc1)Cc1nnc(-c2ccccc2)o1	15	14	17	17	18	16	20	400 (≈ 1270 µM)	400 (≈ 1270 µM)	16	18	17	18	15	22		12	
O=S(=O)(Cc1nnc(-c2ccccc2Cl)o1)c1ccccc1	17	16	17	16	18	14	20			15	16	17	15	12	22		14	
O=S(=O)(Cc1nnc(-c2ccccc2)o1)c1ccc(Cl)cc1	15	15	19	16	15	15	20	400 (≈ 1190 µM)		16	18	17	16	14	17		12	
O=S(=O)(Cc1ccc(Cl)cc1)Cc1nnc(-c2ccccc2)o1	17	18	21	16	19	18	19	400 (≈ 1150 µM)	400 (≈ 1150 µM)	17	20	19	18	16	22	400 (≈ 1150 µM)	15	
